Screens deposited in PubChem by several laboratories.
The list is not random: actives were taken first. Their share in the collection is about 5.4%.
hDAT+cocaine: changed hDAT dopamine uptake under cocaine IC80, either direction, primary screen, cocaine antagonist project, cell-based, LLC-PK1 hDAT, [14C]-dopamine uptake, MLSMR; Sodium-dependent dopamine transporter (Homo sapiens), Q01959; LLC-PK1 hDAT cells, [14C]-dopamine uptake with cocaine IC80; actives deviate in either direction; B-score at 10 µM; hit rate 1.3% among 110,000; AID 449768, 2010;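 active means Z score or B-score, a plate-position-corrected score, falls beyond the plate's 99.7% confidence bounds, in either direction; inactive means both scores lie inside the 99.7% bounds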;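 further: scored against the spread of the other compound wells on the same plate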
Cav3 T inh: Cav3.2 calcium influx blockers – cell-based, Fluo-4 calcium fluorescence, FDSS, MLSMR library, primary screen; Voltage-dependent T-type calcium channel subunit alpha-1H (Homo sapiens), O95180; Cav3.2-expressing cells; active compounds read low; B-score at 10 µM; hit rate 4% among 100,000; AID 449739, 2010;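 active means single-dose well whose peak fluorescence ratio is a statistical outlier from its plate by either plate-standardised score or position-corrected B-score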
HIV Rev-RRE inh: HIV-1 Rev-RRE binding inhibitors, primary screen, biochemical, FRET, protein-RNA interaction; Rev peptide-RRE RNA binding; inhibition, % at 8 µM; P05866; hit rate 0.79% among 97,000;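 active means inhibition above the screen-wide mean plus 3 SD, cut at about 35% in these data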;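 further: 0% = median DMSO wells and 100% = median Neomycin B control wells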
Target sequence (P05866 whole entry, looked up): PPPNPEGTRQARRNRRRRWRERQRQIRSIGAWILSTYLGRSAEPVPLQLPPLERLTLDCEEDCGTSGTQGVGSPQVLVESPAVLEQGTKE
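assay system = Cy5-tagged RRE RNA duplex with fluorescein-tagged Rev peptide | incubation = 5 + 15 min at 25 °C | also added = labelled Rev peptide | measure = % inhibition of FRET ratio versus controls | benchmarks = DMSO wells as 0% and neomycin B wells as 100% inhibition | measured by = FRET fluorescence readout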
EphB4 antag: EphB4-ephrin-B2 interaction antagonists, primary screen, biochemical, TNYL-RAW peptide probe, fluorescence polarization; Ephrin type-B receptor 4 (Homo sapiens), P54760; EphB4 LBD / TNYL-RAW-Alexa532 peptide; hit rate 0.15% among 97,000; inhibition, % at 7 µM;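 active means inhibition above the screen-wide mean inhibition plus 3 SD, cut at about 15% in these data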;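 further: 0% = DMSO wells and 100% = excess unlabeled TNYL-RAW peptide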
Active calls of the source: *; nt = no result given; [ ] = remark or other dose.

SMILES | hDAT+cocaine | Cav3 T inh | HIV Rev-RRE inh | EphB4 antag
CCc1ccc(NC(=O)C(C)Oc2nnc(-c3cccs3)c(-c3cccs3)n2)cc1 (stereo unspecified) | -0.032 | -4.4* | 16 | 10
Cc1nc2c(C)cccn2c1/C(O)=C1\C(=O)C(=O)N(CCN2CCOCC2)C1c1cccs1 (stereo unspecified) | -0.47 | 0.12 | 3 | -10
CC(=O)C(N=Nc1ccccc1)(Sc1nnc(-c2ccccc2)n1-c1ccccc1)C(C)=O | 0.043 | -4.4* | -2 | -5
COc1cccc(CNC(=O)C2CCCN(S(=O)(=O)c3c(C)[nH]c(=O)[nH]c3=O)C2)c1 (stereo unspecified) | -0.0061 | 0.02 | 2 | 0
Cc1cc(S(=O)(=O)N2CCCCCC2)c(Cl)cc1Cl | 0.41 | -2.8 | 16 | 1
O=C(C1=C(O)C(=O)N(c2ncccn2)C1c1ccc(Cl)c(Cl)c1)c1ccco1 (stereo unspecified) | 0.35 | -0.82 | 51* | -5
Cc1cccc(N(CC(=O)N/N=C/c2cc([N+](=O)[O-])ccc2Cl)S(C)(=O)=O)c1C | 0.4 | -5.5* | 18 | 6
COCCOC(=O)C(C#N)c1nc2ccccc2nc1N1CCCC1 (stereo unspecified) | 0.034 | 0.6 | 18 | -5
Cc1cc(F)ccc1S(=O)(=O)Nc1ccccc1C(=O)Nc1ccccc1N1CCOCC1 | -0.43 | -5.9* | 4 | 0
CN(C)c1nc(-c2ccccc2)c2cnn(Cc3ccccc3)c2n1 | -0.58 | 1.1 | 17 | 1
CC1CCN(S(=O)(=O)c2cc(Br)cc(C(=O)NC3=NCCS3)c2)CC1 | -0.091 | -4.1 | 17 | 17*
CCOc1ccc(-c2nnn(CC#N)n2)cc1OC | -0.5 | -0.053 | 7 | 6
Cc1cccc(-n2cnc(C(=O)N/N=C/c3ccccc3)c2)n1 | -0.48 | 1.2 | 1 | 4
O=C1CN(C(=O)COC(=O)c2cccc(S(=O)(=O)NCc3ccccc3)c2)c2ccccc2N1 | 0.6 | -6* | 5 | -2
O=C(NC1(C(F)(F)F)C(=O)Nc2c1c(=O)[nH]c(=O)n2Cc1ccco1)C1CC1 (stereo unspecified) | -1.4 | 0.28 | -1 | -4
CCOC(=O)c1cc2n(c1/N=C/N(C)C)-c1ccccc1C2=O | 0.58 | -3.9* | 135*[fluorescence artefact?] | 1
COc1ccc(S(=O)(=O)Cc2ccc(C(=O)N3CCc4ccccc4C3)o2)cc1 | 2.4* | -0.015 | 7 | 1
CC(C)C[C@H]1C(=O)N2CCC[C@H]2[C@]2(O)O[C@](NC(=O)C3C=C4c5cccc6[nH]c(Br)c(c56)C[C@H]4N(C)C3)(C(C)C)C(=O)N12 (stereo partly specified) | 1.9 | -5.6* | nt | nt
CC(=O)Nc1cc(S(=O)(=O)Nc2ccccc2C)c(C)cc1C | -1.6 | nt | 2 | -11
CCc1ccc(OCc2ccc(C(=O)NCc3ccccn3)o2)cc1 | 1.5 | -3.9* | nt | nt
Cc1csc(SCC(=O)c2c(N)n(C)c(=O)n(C)c2=O)n1 | nt | nt | 2 | -2
O=C(Nc1ccc(S(=O)(=O)N2CCc3ccccc3C2)cc1)C1CCCO1 (stereo unspecified) | -0.62 | -3.9* | 8 | 5
COc1ccc(C(=O)NCCSCc2ccccc2C)cc1 | 1.8 | -2.2 | 6 | 4
Cc1ccnc(N2CCN(c3cc(C)c(C#N)c4nc5ccccc5n34)CC2)c1 | -0.16 | nt | 6 | 0
COc1ccccc1CNC(=O)c1csc(Cc2ccc(Cl)cc2)n1 | 0.43 | -8* | 11 | 1
SMILES | hDAT+cocaine | Cav3 T inh | HIV Rev-RRE inh | EphB4 antag
CCc1cccc(CC)c1NC(=O)CN1CCN(c2ccccc2)CC1 | -0.69 | -0.87 | 1 | -5
CCOC(=O)CCSc1nnc(-c2cccnc2)n1-c1ccccc1OC | nt | 0.69 | 0 | -1
NC(=O)[C@@H]1CCCNc2c(F)cc([N+](=O)[O-])cc2C(=O)N[C@@H](CCC(=O)O)C(=O)N[C@@H](CO)C(=O)N1 | -0.26 | 0.77 | nt | nt
COC(=O)CSc1nnc(CNc2ccc(Cl)cc2)n1-c1ccccc1 | nt | -0.2 | 3 | -1
O=C1CCSc2ccc(Cl)cc2N1Cc1ccc(Cl)cc1 | -0.00068 | -4.5 | 10 | 1
Cc1cccc(S(=O)(=O)NCCC(=O)OC(C)C(=O)NC(=O)NC2CCCCC2)c1 (stereo unspecified) | 0.53 | -7.8* | -1 | -9
CC(=O)NCCc1ccc(S(=O)(=O)N2CCOCC2)cc1 | -1.1 | 0.61 | 5 | 1
C=CCOC(=O)C1=C(C)OC(N)=C(C#N)C1c1c(C)nn(-c2ccccc2)c1Cl (stereo unspecified) | 0.51 | -9.2* | 9 | 3
COc1ccccc1NC(=O)N1CCc2[nH]c3ccc(F)cc3c2C1 | 0.16 | -4.2* | 13 | 1
COc1ccc(-c2coc3cc(OC)cc(O)c3c2=O)cc1 | -2.4* | -2.1 | 2 | 10
CCOc1cccc(-c2nnc3sc(C4CCCCC4)nn23)c1 | 1.9 | -3.4 | 8 | -1
COc1ccc(Nc2ncc(C(=O)N3CCN(Cc4ccccc4)CC3)c3ccccc23)cc1 | 3.5 | -3.4 | -1 | -5
O=C(NC(NC(=O)c1ccccc1)c1ccccc1)c1ccccc1 | -0.92 | -0.19 | 6 | 8
Cc1ccc(Cl)cc1N1CCN(C(=O)CCC(=O)O)CC1 | -3* | -2.2 | nt | nt
O=C(Nc1ccc(S(=O)(=O)N2CCCc3ccccc32)cc1)C1CCCO1 (stereo unspecified) | 2 | -1.3 | 9 | -4
COC(=O)c1sccc1NC(=O)CN(C)NS(=O)(=O)c1ccc(F)cc1 | 0.78 | 0.07 | 3 | -9
Cc1ccc(S(=O)(=O)C(C#N)c2nc3ccccc3nc2N2CC(C)OC(C)C2)cc1C (stereo unspecified) | -0.21 | -4.2* | 9 | 12
O=C(NCCSCc1ccco1)Nc1ccc(Cl)cc1 | -0.11 | nt | 0 | 7
Cc1[nH]c2ccccc2c1Cc1nnc(SCc2ccccc2)o1 | -1.7 | -8.6* | 8 | -3
CC12CC(NC(=O)N1c1cccc(C(=O)N3CCN(c4ccccc4F)CC3)c1)c1ccccc1O2 (stereo unspecified) | 0.5 | -4.6* | 5 | 8
COC(=O)/C=C1\S/C(=N/NC(=O)c2ccccc2)NC1=O | -0.3 | 0.25 | 5 | -3
COC(=O)Cc1ccc(NC(=O)c2ccc(C(C)(C)C)cc2)cc1 | 0.017 | -5.2* | 5 | 0
CCCCc1cn([C@@H](CCCCNC(=O)OC(C)(C)C)C(=O)N2CCN(C(=O)OC(C)(C)C)CC2)nn1 | 0.21 | -1.4 | nt | nt
CCc1cc(/C(Cc2ccccn2)=N\O)c(O)cc1O | 0.21 | -1.5 | 2 | 3
COc1ccc(OC)c(C(c2nnnn2C2CCCC2)N2CCN(c3ccccc3F)CC2)c1 (stereo unspecified) | 0.011 | -6.1* | -1 | 3
CC(C)(C)c1cc(-c2ccco2)c(C#N)c(SCC#N)n1 | 1.1 | -0.66 | 0 | -5
O=C(N/N=C/C1C(c2ccccc2)C1(Cl)Cl)c1cccc(Br)c1 (stereo unspecified) | -1.1 | -6.7* | 10 | 2
CC(C)CCOC(=O)/C(=C/c1ccco1)NC(=O)/C=C/c1ccccc1 | 0.22 | -5.8* | 14 | 0
